Measurements taken from ChEMBL document CHEMBL4680218, “Design and synthesis of tripeptidyl furylketones as selective inhibitors against the β5 subunit of human 20S proteasome” (Eur J Med Chem, 2020).
pIC50, pKd: −log10 of the molar value. Activity calls are given as the source filed them.

Assays:
[1] = target: T1, Proteasome Macropain subunit MB1 (Homo sapiens) (UniProt P28074); assay: Reversible inhibition of human 20S proteasome beta5 subunit assessed as residual enzyme activity using Suc-LLVY-Glo as substrate preincubated for 2 hrs followed by compound washout and further incubated for 4 hrs followed by substrate addition and measured after 10 mins by bioluminescent assay relative to control
T1 sequence (whole entry): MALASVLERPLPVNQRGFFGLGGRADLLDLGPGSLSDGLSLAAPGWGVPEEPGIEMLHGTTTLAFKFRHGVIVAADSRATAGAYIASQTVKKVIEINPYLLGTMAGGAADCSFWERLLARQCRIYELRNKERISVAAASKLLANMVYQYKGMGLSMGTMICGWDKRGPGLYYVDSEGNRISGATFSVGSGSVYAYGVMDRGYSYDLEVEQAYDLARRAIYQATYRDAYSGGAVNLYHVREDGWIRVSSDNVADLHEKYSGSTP
Summary of the method: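 Human 20S proteasome (8 μg/mL) was pre-incubated with inhibitor for 2 h at 25 °C. Samples were then washed five times in assay buffer on 100 kDa cut-off centrifugal filters (14,000 g, 5 min each) and recovered. After a further 4 h at 25 °C, Suc-LLVY-Glo was added and luminescence was read after 10 min. Unwashed samples held an extra 4 h served as the standard.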

A549 = assay: Cytotoxicity against human A549 cells assessed as reduction in cell viability after 72 hrs by Cell Titer-Glo assay; format: functional, cell-based; details: A549, 72 h
Summary of the method: (§1)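 Cells were cultured in their respective media with 10% FBS, seeded from log phase at 1000 cells/well, and given compound after 18–24 h. After 72 h, an equal volume of CellTiter-Glo reagent was added and luminescence was read at 37 °C. IC50 came from dose-response curve fits; values are mean ± SD of three independent experiments, each in biological triplicate.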

HCT-116 [2] = assay: Cell cycle arrest in human HCT-116 cells assessed as accumulation at S phase at 1 uM after 24 hrs by propidium iodide staining based flow cytometric analysis (reference value: 50%); format: functional
BGC-823 = assay: Cytotoxicity against human BGC-823 cells assessed as reduction in cell viability after 72 hrs by Cell Titer-Glo assay; format: functional, cell-based; details: BGC-823, 72 h; summary of the method: as §1
HeLa = assay: Cytotoxicity against human HeLa cells assessed as reduction in cell viability after 72 hrs by Cell Titer-Glo assay; format: functional, cell-based; summary of the method: as §1
HT-29 = assay: Cytotoxicity against human HT-29 cells assessed as reduction in cell viability after 72 hrs by Cell Titer-Glo assay; format: functional, cell-based; details: HT-29, 72 h; summary of the method: as §1
HCT-116 [3] = assay: Cell cycle arrest in human HCT-116 cells assessed as accumulation at G2/M phase at 1 uM after 24 hrs by propidium iodide staining based flow cytometric analysis (reference value: 21%); format: functional
[4] = target: T1, Proteasome Macropain subunit MB1 (Homo sapiens); assay: Inhibition of chymotrypsin-like activity of human 20S proteasome beta5 subunit at 50 uM using Suc-LLVY-Glo as substrate incubated for 2 hrs followed by substrate addition and measured for 10 mins by bioluminescent assay relative to control; details: time 130.0 min
Summary of the method: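 Human constitutive 20S proteasome (1 µg/mL) was incubated with compound for 2 h at 25 °C in 10 mM HEPES pH 7.6 with 1% DMSO final. Suc-LLVY-Glo substrate was then added, and luminescence was read over 10 min. Inhibition rate was calculated against the uninhibited signal.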

HEK293 = assay: Cytotoxicity against human HEK293 cells assessed as reduction in cell viability after 72 hrs by Cell Titer-Glo assay; format: cell-based; details: HEK293, 72 h; summary of the method: as §1
[5] = target: T2, Proteasome Macropain subunit MB1 (Homo sapiens, UniProt P28074); assay: Inhibition of chymotrypsin-like activity of human 20S proteasome beta5 subunit using Suc-LLVY-Glo as substrate incubated for 2 hrs followed by substrate addition and measured for 10 mins by bioluminescent assay
T2 sequence (P28074 whole entry): T1 sequence (whole entry)
Summary of the method: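 Human constitutive 20S proteasome (1 μg/mL) was combined with compound serially diluted in 10 mM HEPES pH 7.6, with final DMSO 1% (v/v). After 2 h at 25 °C, Suc-LLVY-Glo (CT-L), Z-LRR-Glo (T-L) or Z-nLPnLD-Glo (C-L) reagent was added. Luminescence was read over 10 min, and IC50 was taken from inhibition rates.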

[6] = Cytotoxicity against human PC3M1E8 cells assessed as reduction in cell viability after 72 hrs by Cell Titer-Glo assay; format: functional, cell-based; details: PC3M1E8, 72 h; summary of the method: as §1
A-375 = assay: Cytotoxicity against human A-375 cells assessed as reduction in cell viability after 72 hrs by Cell Titer-Glo assay; format: functional, cell-based; details: A-375, 72 h; summary of the method: as §1
HCT-116 [7] = assay: Cytotoxicity against human HCT-116 cells assessed as reduction in cell viability after 72 hrs by Cell Titer-Glo assay; format: functional, cell-based; details: HCT-116, 72 h; summary of the method: as §1
HCT-116 [8] = assay: Cell cycle arrest in human HCT-116 cells assessed as accumulation at G1 phase at 1 uM after 24 hrs by propidium iodide staining based flow cytometric analysis (reference value: 29%); format: functional
[9] = Clearance in Sprague-Dawley rat at 5 mg/kg, iv measured up to 48 hrs by LC-MS/MS analysis; format: ADME, organism-based; details: in vivo
Summary of the method: (§2)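 Male Sprague-Dawley rats, three per group, fasted 12 h, then given a single intravenous dose of 5 mg/kg in 8% ethanol, 2% Tween 80 and 90% sterile water. Blood was drawn from the venous plexus at the inner canthus into heparin tubes at 5, 15 and 30 min and at 1, 2, 4, 8, 24, 32 and 48 h. Plasma was quantified by LC-MS/MS against an internal standard.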

[10] = Half life in Sprague-Dawley rat at 5 mg/kg, iv measured up to 48 hrs by LC-MS/MS analysis; format: ADME, organism-based; details: in vivo; summary of the method: as §2
[11] = target: T1, Proteasome Macropain subunit MB1 (Homo sapiens); assay: Covalent binding affinity to human 20S proteasome beta5 subunit assessed as hemi-ketal formation using H2O-MeOH as mobile phase by HPLC analysis
[12] = MRT in Sprague-Dawley rat at 5 mg/kg, iv measured up to 48 hrs by LC-MS/MS analysis; format: ADME, organism-based; details: in vivo; summary of the method: as §2
[13] = AUC(0 to t) in Sprague-Dawley rat at 5 mg/kg, iv measured up to 48 hrs by LC-MS/MS analysis; format: ADME, organism-based; set-up: route intravenous, dose 5 mg/kg, time <=48; details: in vivo; summary of the method: as §2
[14] = target: T1, Proteasome Macropain subunit MB1 (Homo sapiens); assay: Binding affinity to immobilized human 20S proteasome beta 5 subunit assessed as dissociation rate constant by SPR analysis
Summary of the method: (§3)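 Purified human constitutive 20S proteasome was immobilised on a CM5 chip. Analyte was a 2-fold series from 25 to 1.56 µM in running buffer (10 mM phosphate, 2.7 mM KCl, 137 mM NaCl, 0.05% P20, 5% DMSO, pH 7.4). Flow was 30 µL/min, with 60 s association and 60 s dissociation. Responses were normalised by molecular weight, and kon/koff came from a 1:1 binding fit.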

[15] = target: T2, Proteasome Macropain subunit MB1; assay: Binding affinity to immobilized human 20S proteasome beta 5 subunit by SPR analysis
Summary of the method: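 SPR used purified human 20S proteasome coupled to a CM5 chip. Analytes were 2-fold series from 25 to 1.56 μM in PBS-P running buffer (pH 7.4, 0.05% P20) with 5% DMSO, flowed at 30 μL/min with 60 s association and 60 s dissociation. Data were normalized by molecular weight and fitted to a 1:1 Langmuir model; KD is from the rate constants.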

[16] = target: T1, Proteasome Macropain subunit MB1 (Homo sapiens); assay: Covalent binding affinity to human 20S proteasome beta5 subunit assessed as compound-tryptic digest TTTLAFKFR peptide adduct formation at 10 uM incubated for 2 hrs measured after overnight incubation with trypsin by LC-MS/MS analysis
Summary of the method: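 Purified human 20S proteasome (4 nM) was incubated with 10 μM inhibitor for 2 h at room temperature, then quenched and denatured with acetonitrile. Trypsin (1:50) digestion ran overnight at 37 °C, followed by C18 desalting. Nano-LC-MS/MS used a 0.1% formic acid water/acetonitrile gradient. Adducts were searched against UniProt at ±10 ppm precursor and ±0.02 Da fragment tolerance, allowing 2 missed cleavages.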

[17] = Volume of distribution at steady state in Sprague-Dawley rat at 5 mg/kg, iv measured up to 48 hrs by LC-MS/MS analysis; format: ADME, organism-based; details: in vivo, read-out: Vdss; summary of the method: as §2
[18] = target: T1, Proteasome Macropain subunit MB1 (Homo sapiens); assay: Covalent binding affinity to human 20S proteasome beta5 subunit assessed as methyl hemi-ketal formation using H2O-CH3CN as mobile phase by HPLC analysis
[19] = Cmax in Sprague-Dawley rat at 5 mg/kg, iv measured up to 48 hrs by LC-MS/MS analysis; format: ADME, organism-based; set-up: route intravenous, dose 5 mg/kg, time <=48; details: in vivo; summary of the method: as §2
[20] = Toxicity in BALB/c athymic nude mouse xenografted with human HCT-116 cells assessed as reduction in body weight at 10 mg/kg, iv administered twice a week for 28 days; format: organism-based; details: in vivo, 672 h, time 28 day
Summary of the method: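 Male nude mice had 1 × 10^7 HCT-116 cells in serum-free RPMI 1640 implanted subcutaneously in the right flank. At ~300 mm³ (about day 10) they were randomized, n=3/group. Dosing was by tail vein twice weekly (D1/D4) for four weeks: 10 mg/kg in 8% ethanol/2% Tween 80/90% water, or 5 mg/kg in 10% sulfobutylether-β-cyclodextrin, 10 mmol/L citrate pH 3.5. Caliper volume (length × width²)/2 and body weight were measured twice weekly.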

[21] = target: T1, Proteasome Macropain subunit MB1 (Homo sapiens); assay: Binding affinity to immobilized human 20S proteasome beta 5 subunit assessed as association rate constant by SPR analysis; summary of the method: as §3

Row | Activity [1] | inhibition [4] | pIC50 [5] | SMILES | pIC50 (A549) | Activity (HCT-116 [2]) | pIC50 (BGC-823) | pIC50 (HeLa) | pIC50 (HT-29) | Activity (HCT-116 [3]) | pIC50 (HEK293) | pIC50 [6] | pIC50 (A-375) | pIC50 (HCT-116 [7]) | Activity (HCT-116 [8]) | further results
1 | 80% |  |  | CC(C)C[C@H](NC(=O)[C@H](Cc1ccccc1)NC(=O)c1cnccn1)B(O)O |  |  |  |  |  |  |  |  |  |  |  | 
2 |  | > 50% | 6.27 | COc1ccc(C[C@H](NS(=O)(=O)c2ccc(C)cc2)C(=O)N[C@@H](Cc2ccc(O)cc2)C(=O)N[C@@H](CC(C)C)C(=O)c2ccco2)cc1 | 4.88 | 25% | 5.08 | 5.20 | 5.27 | 51% | < 4.30 | 5.30 | 5.41 | 5.45 | 24% | 
3 | < 30% | > 50% | 6.74 | COC[C@H](NC(=O)[C@H](CC(=O)NCC(C)(C)C)NS(=O)(=O)c1ccc(C)cc1)C(=O)N[C@@H](CC(C)C)C(=O)c1ccco1 | 5.89 | 14% | 6.11 | 6.17 | 6.14 | 77% | < 4.30 | 6.24 | 6.06 | 6.55 | 9% | clearance [9]: 33.3 mL/min/kg; half-life [10]: 13.8 min; Activity [11]: 27%; MRT [12]: 20.2 min; AUC(0-t) at 48 h [13]: 680 ng·h/mL; Kdiss [14]: 0.0192 s⁻¹; pKd [15]: 5.32; Activity [16]: inactive; Vd [17]: 0.66 L/kg; Activity [18]: inactive; Cmax [19]: 2010 ng/mL; Activity [20]: Non-Toxic; Ka [21]: 4210 M⁻¹ s⁻¹
